Results published in PMC3421229 (International Journal of Biological Sciences, 2012).

Tests used:
LdisPBP1 [1] = molecular target: T1, LdisPBP1 (Lymantria dispar, UniProt O16105); assay: fluorescence titration of 1-NPN with LdisPBP1; assay type: binding; details: dissociation constant of the LdisPBP1/1-NPN complex
T1 sequence (O16105 20-162): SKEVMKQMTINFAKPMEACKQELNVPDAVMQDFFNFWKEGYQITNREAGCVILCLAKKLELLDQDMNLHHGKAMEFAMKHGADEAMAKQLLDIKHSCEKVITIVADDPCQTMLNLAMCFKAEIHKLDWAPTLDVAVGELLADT
Method in brief: (§1)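 Recombinant His-tagged PBP from E. coli, Ni-resin and gel-filtration purified. A 2 μM protein solution in 50 mM Tris-HCl pH 7.3 or 50 mM Na2HPO4-citric acid pH 5.5 was titrated with 1-NPN (1 mM methanol stock) to 1–20 μM final. 25°C; excitation 337 nm, emission 370–470 nm, 10 nm slits. Kd calculated from the binding curve; three independent measurements.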

LdisPBP2 [2] = molecular target: T2, LdisPBP2 (Lymantria dispar, UniProt O16106); assay: fluorescence titration of 1-NPN with LdisPBP2; assay type: binding; details: dissociation constant of the LdisPBP2/1-NPN complex
T2 sequence (O16106 21-165): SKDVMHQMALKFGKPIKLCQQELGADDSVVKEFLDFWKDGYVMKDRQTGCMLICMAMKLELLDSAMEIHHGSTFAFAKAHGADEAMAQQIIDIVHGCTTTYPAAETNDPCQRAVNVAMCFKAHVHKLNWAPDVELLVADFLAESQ
Method in brief: as §1

PBP1 = details: cited from earlier work
LdisPBP1 [3] = molecular target: T1, LdisPBP1; assay: competitive fluorescence binding assay with 1-NPN as probe, LdisPBP1
Method in brief: (§2)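 N-terminally His-tagged recombinant PBP was expressed in E. coli BL21(DE3) (0.25 mM IPTG, 18°C overnight), then purified by Ni-resin and gel filtration. 2 μM protein plus 2 μM 1-NPN in 50 mM Tris-HCl pH 7.3 or 50 mM Na2HPO4-citric acid pH 5.5, at 25°C; ex 337 nm, em 370–470 nm. Competitors (1 mM methanol stock) at 2–20 μM. IC50 = half-maximal fluorescence reduction; Ki = IC50/(1+[1-NPN]/K1-NPN). Triplicates.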

LdisPBP2 [4] = molecular target: T2, LdisPBP2; assay: competitive fluorescence binding assay with 1-NPN as probe, LdisPBP2
Method in brief: as §2

male L.dispar = assay: initial field experiment, attraction of male moths; assay type: in vivo, Lymantria dispar; details: initial field experiment (data not shown)
gypsy moth = details: cited from earlier work
[5] = PBP1[Ki(μM)] pH5.5, pH 5.5, n=3, 2 μM protein and 1-NPN
[6] = PBP1[Ki(μM)] pH7.3, pH 7.3, n=3, 2 μM protein and 1-NPN
[7] = PBP2[Ki(μM)] pH5.5, pH 5.5, n=3, 2 μM protein and 1-NPN
[8] = PBP2[Ki(μM)] pH7.3, pH 7.3, n=3, 2 μM protein and 1-NPN

Row | Ki (LdisPBP1 [3]; [5]) [µM] | Ki (LdisPBP1 [3]; [6]) [µM] | Ki (LdisPBP2 [4]; [7]) [µM] | Ki (LdisPBP2 [4]; [8]) [µM] | Compound | Kd (LdisPBP1 [1]; pH 5.5) [µM] | Kd (LdisPBP1 [1]; pH 7.3) [µM] | Kd (LdisPBP2 [2]; pH 5.5) [µM] | Kd (LdisPBP2 [2]; pH 7.3) [µM] | binding preference of PBP1 for pheromone enantiomers (PBP1) | attraction of male L.dispar compared with (+)-D alone (male L.dispar) | effect on the pheromone (gypsy moth)
1 | – | – | – | – | c1ccc(Nc2cccc3ccccc23)cc1 [1-NPN, N-phenyl-1-naphthylamine] | 1.71 ± 0.2 | 1.77 ± 0.31 | 8.74 ± 2.05 | 2.03 ± 0.42 | – | – | –
2 | – | – | – | – | CCCCCCCCCC[C@H]1O[C@H]1CCCCC(C)C [(-)-disparlure] | – | – | – | – | preferentially bound | – | –
3 | 2.2 ± 0.01 | 3.25 ± 0.02 | 3.54 ± 0.01 | 1.97 ± 0.01 | O=C(CCCCC(=O)OCC1CCC2OC2C1)OCC1CCC2OC2C1 (stereo not shown) [Bis, Bis(3,4-epoxycyclohexylmethyl) adipate] | – | – | – | – | – | reverse | –
4 | 0.68 ± 0.01 | 1.87 ± 0.01 | 1.88 ± 0.02 | 1.85 ± 0.02 | CCCCCCCCCCC1OC12CC2 (stereo not shown) [OXP1, 2-decyl-1-oxaspiro[2.2]pentane] | – | – | – | – | – | – | inhibited the effect of the pheromone
5 | 6.33 ± 0.18 | 2.99 ± 0.08 | 5.14 ± 0.06 | 2.46 ± 0.02 | OCCCCC1OC12CC2 (stereo not shown) [OXP2, 4-(1-oxaspiro[2.2]pent-2-yl)butan-1-ol] | – | – | – | – | – | – | enhanced that of pheromone
6 | 3.05 ± 0.01 | 2.93 ± 0.02 | 6.06 ± 0.06 | 5.32 ± 0.07 | O=Cc1ccccc1O [Sal, Salicylaldehyde] | – | – | – | – | – | reverse | –
